This is a sample that favours compounds with a hit; in the whole collection about 2.1% have one here.
MC4R antag cAMP – human MC4R antagonism in cAMP assay. P32245. MC4R-expressing cells, MTII-stimulated cAMP, LANCE TR-FRET. inhibition, % at 6.5 µM. 360,000 tested, 0.48% active. AID 540295;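 active = inhibition above its plate's cutoff, the mean of tested wells on that plate plus 3 SD, cut at about 29% in these data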
Target sequence (P32245 whole entry, looked up): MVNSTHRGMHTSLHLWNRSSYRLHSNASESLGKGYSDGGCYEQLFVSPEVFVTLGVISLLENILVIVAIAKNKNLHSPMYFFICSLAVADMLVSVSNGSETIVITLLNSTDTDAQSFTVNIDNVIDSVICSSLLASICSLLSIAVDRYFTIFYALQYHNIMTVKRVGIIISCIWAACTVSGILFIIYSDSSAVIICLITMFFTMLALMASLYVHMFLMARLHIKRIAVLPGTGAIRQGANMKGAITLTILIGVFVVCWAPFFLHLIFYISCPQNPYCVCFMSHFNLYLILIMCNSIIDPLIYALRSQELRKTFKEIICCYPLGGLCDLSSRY
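System: U2OS cells stably expressing human melanocortin 4 receptor (MC4R). Reagent: Melanotan II challenge after compound preincubation. Doses: 6.5 µM. Times: 30-min compound, 1-h challenge, 1-h detection, room temperature. Measured by: TR-FRET with Eu-cAMP and labeled anti-cAMP, 671 nm. Replicates: singlicate.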
SMARCA2 act – increases SMARCA2 function in MMTV reporter cells; activation, % at 9.1 µM; AID 652017; 370,000 tested, 1% active; MG213 cells, MMTV-luciferase reporter, dexamethasone, overnight; in the data active = activation above about 7.8%
MC4R ag barr – agonists of human melanocortin 4 receptor (MC4R) beta-arrestin | P32245 | activation, % at 8.9 µM | U2OS MC4R beta-arrestin complementation, luminescence; percent of melanotan II response, DMSO zero | 360,000 tested, 0.98% active | AID 540308;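 active = activation above a per-plate cutoff, the mean activation of sample wells on that plate plus 3 SD, cut at about 8% in these data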
CFTR F508del cor – correctors of CFTR F508del function in bronchial epithelial cells. AID 720511. CFBE cells, YFP halide quenching; stimulated with forskolin plus potentiator P3; % fluorescence drop versus neutral controls. activity (quench increase), % at 7.58 µM. 350,000 tested, 0.36% active;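 active = mean added fluorescence quench of at least 8% versus neutral control, with both replicates also reaching 8%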;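 also: cells transiently co-express mutant CFTR-F508del with the halide-sensitive YFP; corrector assay measuring rescue of mutant channel to the surface after 24 h compound exposure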
Each line names hits and unclear results; the compound was inactive in the other large screens.

COc1ccc(NC(=O)N(C)C[C@@H]2Oc3c(NC(=O)c4ccc(-c5nccs5)cc4)cccc3C(=O)N([C@@H](C)CO)C[C@@H]2C)cc1	none (no result: MC4R antag cAMP, SMARCA2 act, MC4R ag barr)
C=CCn1c(SCC(C)=O)nc2scc(-c3ccc(C)o3)c2c1=O	MC4R ag barr 8.3
O=C(C(Cc1ccccc1)n1cccc1)N1CCCCCC1 (configuration not stated)	none
O=C(NN=C1CCCC1)c1[nH]c2ccc(Cl)cc2c1-c1ccccc1	CFTR F508del cor 13.7
Cc1cccc(OCC(=O)Nc2nc3ccc([N+](=O)[O-])cc3s2)c1C	MC4R ag barr 9.1 (no result: CFTR F508del cor)
CN(CC1CCCO1)S(=O)(=O)c1ccc(C(=O)Nc2nnc(-c3ccccc3)o2)cc1 (configuration not stated)	CFTR F508del cor 8.2
CCOc1ccc(Nc2oc(-c3ccc(Cl)cc3)nc2C#N)cc1	MC4R ag barr 8.9 (no result: CFTR F508del cor)
O=C(Nc1nnc(-c2ccccc2F)s1)c1cccnc1	none
CCCN1C[C@H](C)[C@H](OC)CN(C)C(=O)c2cc(NC(=O)NC3CCCCC3)ccc2OC[C@H]1C	none (no result: MC4R antag cAMP, SMARCA2 act, MC4R ag barr)
NC(=O)CSc1nc2scc(-c3ccc(Cl)cc3)c2c(=O)n1Cc1ccccc1	MC4R ag barr 8.7 (no result: CFTR F508del cor)
COc1cccc(S(=O)(=O)N[C@H]2CC[C@H](CCn3cc(-c4ccccc4OC)nn3)O[C@@H]2CO)c1	none (no result: MC4R antag cAMP, SMARCA2 act, MC4R ag barr)
Oc1ccccc1CNc1ccc(Br)cn1	MC4R ag barr 48.9 (no result: CFTR F508del cor)
Cc1cccc(C(=O)NNC(=O)c2ccccc2C)c1	none
O=C(Cc1ccccn1)N1CC2(C1)[C@H](c1ccccc1)[C@@H](CO)N2C(=O)c1ccccc1	none (no result: MC4R antag cAMP, SMARCA2 act, MC4R ag barr)
CCOc1ccc(Cn2ccnc2)cc1[N+](=O)[O-]	SMARCA2 act 13 (no result: CFTR F508del cor)
COCC(=O)Nc1ccc2c(c1)C(=O)N(C)C[C@H](OC)[C@H](C)CN(Cc1cc(F)ccc1F)[C@H](C)CO2	none (no result: MC4R antag cAMP, SMARCA2 act, MC4R ag barr)
N#Cc1c(NC(=O)c2ccccc2)sc2c1CCCCC2	MC4R ag barr 8.3 (no result: CFTR F508del cor)
COc1ccccc1NC(=O)N(C)C[C@@H]1OCc2ccccc2-c2ccccc2C(=O)N([C@@H](C)CO)C[C@H]1C	none (no result: MC4R antag cAMP, SMARCA2 act, MC4R ag barr)
O=C(Nc1cccc(F)c1)N1CCCCN2[C@@H](CO)[C@H](c3ccc(C#CC4CC4)cc3)[C@@H]2C1	CFTR F508del cor 8.6 (no result: MC4R antag cAMP, SMARCA2 act, MC4R ag barr)
C[C@H]1CN([C@@H](C)CO)C(=O)c2cc(C#CC3CCCCC3)cnc2O[C@H]1CN(C)S(C)(=O)=O	none (no result: MC4R antag cAMP, SMARCA2 act, MC4R ag barr)
CCCCCn1cnc2sc(-c3ccccc3)cc2c1=O	none (no result: CFTR F508del cor)
Cc1noc(C)c1NC(=O)Nc1ccc2c(c1)C(=O)N([C@@H](C)CO)C[C@@H](C)[C@H](CN(C)CC1CCCCC1)OCCCC[C@H](C)O2	none (no result: MC4R antag cAMP, SMARCA2 act, MC4R ag barr)
COc1ccc(/C=N/NC(=O)c2ccn[nH]2)cc1COc1ccc([N+](=O)[O-])c(C)c1	none (no result: CFTR F508del cor)
C[C@@H]1CCCCO[C@H](CN(C)Cc2ccc3c(c2)OCO3)[C@H](C)CN([C@@H](C)CO)C(=O)c2cc(NS(C)(=O)=O)ccc2O1	none (no result: MC4R antag cAMP, SMARCA2 act, MC4R ag barr)
CCN1/C(=C/c2ccc3cc(C)ccc3[n+]2CC)Sc2ccc3sccc3c21	MC4R ag barr 14 (no result: SMARCA2 act, CFTR F508del cor)
CCc1ccc(OCC(=O)NC(=S)Nc2ccc(S(=O)(=O)NC3CCCCC3)cc2)cc1	MC4R ag barr 8.3 (no result: CFTR F508del cor)
COc1ccc(Nc2cc3n(c(=O)n2)CCc2cc(OC)c(OC)cc2-3)cc1	none
C[C@@H]1CN([C@@H](C)CO)C(=O)Cc2cc(N(C)C)ccc2O[C@@H]1CN(C)Cc1ccc(C(=O)Nc2ccccc2N)cc1	CFTR F508del cor 15 (no result: MC4R antag cAMP, SMARCA2 act, MC4R ag barr)
CN(C)CCCN(C(=O)c1ccco1)c1nc(-c2ccc(Cl)cc2)cs1	CFTR F508del cor 8.1
COc1ccc2c(c1)CCc1c(C(=O)NCc3ccc(F)cc3)noc1-2	none
COc1ccc(CNC(=O)c2c(C)oc3c2C(=O)c2ccccc2C3=O)cc1	CFTR F508del cor 12
CO[C@H]1CN(C)C(=O)c2cc(NC(=O)c3cnccn3)ccc2OC[C@H](C)N(C(C)=O)C[C@H]1C	none (no result: MC4R antag cAMP, SMARCA2 act, MC4R ag barr)
CC1CCc2c(sc3nc(C(C)(C)C)nc(N4CCN(C(=O)CCl)CC4)c23)C1 (configuration not stated)	MC4R ag barr 18.9
COCCNC(=O)C1CCCN(C(=O)c2sccc2C)CC1 (configuration not stated)	none
COc1ccccc1NC(=O)/C(N=Nc1ccc(C)c(S(=O)(=O)Nc2ccccc2Cl)c1)=C(\C)O	none
Cc1ccc(-c2csc(N(CCCN(C)C)C(=O)c3ccco3)n2)cc1	none
C[C@H](CO)N1C[C@H](C)[C@H](CN(C)Cc2ccccc2)Oc2ccc(NS(=O)(=O)c3cn(C)cn3)cc2C1=O	none (no result: MC4R antag cAMP, SMARCA2 act, MC4R ag barr)
CC1CCN(C(=O)c2ccc(S(=O)(=O)N3CCCC3)cc2)CC1	CFTR F508del cor 9.3
COc1ccc(C2CC(c3cccc(F)c3)=NN2c2ccc(S(N)(=O)=O)cc2)cc1 (configuration not stated)	none
CO[C@@H]1CN(C)C(=O)c2ccc(NS(C)(=O)=O)cc2OC[C@H](C)N(Cc2ccccn2)C[C@H]1C	none (no result: MC4R antag cAMP, SMARCA2 act, MC4R ag barr)
O=C(COC(=O)c1ccc(F)cc1Cl)NC1CCCCCCC1	MC4R ag barr 8.6
CN1CCN(C(=O)C[C@H]2C=C[C@@H](NC(=O)Cc3ccccn3)[C@H](CO)O2)CC1	none (no result: MC4R antag cAMP, SMARCA2 act, MC4R ag barr)
O=C(Cc1cccs1)NNC(=O)c1ccc(F)cc1	none
CC(=O)Nc1ccc(S(=O)(=O)N2c3ccccc3C(C)=CC2(C)C)cc1	CFTR F508del cor 9.5
COc1ccc(S(=O)(=O)Nc2cccc3c2O[C@@H](CN(C)S(=O)(=O)c2ccc(Cl)cc2)[C@H](C)CN([C@@H](C)CO)C3=O)cc1	none (no result: MC4R antag cAMP, SMARCA2 act, MC4R ag barr)
Cc1sc2nc(SCC(=O)Nc3cccc(C(=O)O)c3)[nH]c(=O)c2c1C	none
C#CCOCCOCCOCCNc1nc(N2CCN(C(=O)[C@H]([C@@H](C)CC)n3cc(CCC(=O)O)nn3)CC2)nc(N2CCN(C(=O)[C@H](CCCCN)n3cc(CCCC)nn3)CC2)n1	CFTR F508del cor 9.2
COCC(=O)Nc1ccc2c(c1)[C@H]1C[C@H](CC(=O)NCc3ccc(Cl)cc3)O[C@H](CO)[C@H]1O2	none (no result: MC4R antag cAMP, SMARCA2 act, MC4R ag barr)
Cc1ccc(C(=O)NNC(=O)c2ccc(S(=O)(=O)N3CCCCC3)cc2)cc1	CFTR F508del cor 9.8
O=C(Nc1ccccc1F)c1ccc2nc(N3C(=O)CCC3=O)sc2c1	MC4R antag cAMP 33 (no result: CFTR F508del cor)
c1coc(-c2nn3c(-c4ccco4)nnc3s2)c1	none (no result: CFTR F508del cor)
Cc1ccccc1OCC(=O)NC(=S)Nc1ccc(S(=O)(=O)NC2CCCCC2)cc1	none (no result: CFTR F508del cor)
Cc1ccc(C)c(OCC(=O)Nc2cccc(C(=O)O)c2)c1C	none (no result: CFTR F508del cor)
Clc1ccc(CSc2nncn2-c2ccc3c(c2)OCCO3)cc1	CFTR F508del cor 11
CCc1nc(C)cn1S(=O)(=O)c1ccc2c(c1)OCCO2	CFTR F508del cor 8.9
Cc1nn(-c2ccccc2)c(C)c1C(=O)NCCc1ccccc1	SMARCA2 act 8.0
O=C(CCCN1C(=O)S/C(=C\c2ccccc2)C1=O)NNC(=O)c1ccccc1O	MC4R ag barr 8.4
Cc1ccsc1/C=N/NC(=O)c1ccncc1	none
CN(CC(=O)Nc1cc(C(F)(F)F)ccc1-n1cncn1)Cc1nc2ccccc2c(=O)[nH]1	none
CC(C)N1CCc2c(sc(NC(=O)c3ccc([N+](=O)[O-])o3)c2C(N)=O)C1	CFTR F508del cor 15.0

Assay outcomes from PubChem.
